The source made the active and inactive calls. The rule behind the calls is not given here.

One assay has as its system Danio rerio. Kind of assay: In vivo inhibition of porcupine in zebrafish embryos assessed as inhibition of Wnt/beta-casein-mediated posterior axis formation at 1 to 5 uM applied in aquarium water by mCherry-based reporter gene assay. The class given is functional, organism-based. Conditions: in the assay text read “beta-catenin” for “beta-casein”. The gist of the method:
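Zebrafish embryos carrying an mCherry-based Wnt/β-catenin signaling reporter were exposed to increasing concentrations of compound in the aquarium water. Whole-animal fluorescence intensity was quantified, and posterior axis formation was scored.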
Background: Reporter assays use an easily measured gene product as a stand-in for the process of interest.
As to `O=C(CSc1nc2c(c(=O)n1-c1ccccc1)SCC2)Nc1ccc(-c2cncnc2)cn1`, the inhibition result was “inactive”.
Turning to `O=C(CSc1nc2c(c(=O)n1-c1ccccc1)SCC2)Nc1ccc(-c2ccoc2)cn1`, the inhibition result was “inactive”.
Still for that read-out and setting: then `O=C(CSc1nc2c(c(=O)n1-c1ccccc1)SCC2)Nc1ccc(-c2cccs2)cn1`, with “Active”.

Another assay concerns the target T1, Protein-serine O-palmitoleoyltransferase porcupine (Mus musculus, UniProt Q9JJJ7).
T1 sequence (Q9JJJ7 whole entry): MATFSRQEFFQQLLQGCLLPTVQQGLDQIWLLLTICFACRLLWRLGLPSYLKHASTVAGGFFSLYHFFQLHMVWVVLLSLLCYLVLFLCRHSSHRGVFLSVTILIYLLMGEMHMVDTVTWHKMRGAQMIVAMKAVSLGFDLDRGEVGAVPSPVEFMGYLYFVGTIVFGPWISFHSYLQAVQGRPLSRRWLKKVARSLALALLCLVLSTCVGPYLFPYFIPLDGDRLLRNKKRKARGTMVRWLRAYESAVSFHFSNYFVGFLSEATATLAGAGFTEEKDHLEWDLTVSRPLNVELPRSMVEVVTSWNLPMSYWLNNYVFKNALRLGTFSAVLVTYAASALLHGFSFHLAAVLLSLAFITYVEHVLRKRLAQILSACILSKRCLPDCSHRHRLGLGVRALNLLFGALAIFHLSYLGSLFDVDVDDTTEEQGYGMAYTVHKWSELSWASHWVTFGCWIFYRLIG
Kind of assay: Inhibition of porcupine-mediated Wnt signalling in mouse L cells after 24 hrs by SuperTopflash reporter assay. The class given is cell-based.
Details: not given
A word on the EC50: it is the concentration at which the effect is half-maximal. `COc1ccc(-n2c(SCC(=O)Nc3nc4ccc(OC)cc4s3)nc3c(c2=O)SCC3)cc1` returned a half-maximal effective concentration (EC50) of 120 nM.
On to `CC(=O)c1ccc(NC(=O)CSc2nc3c(c(=O)n2-c2ccccc2)SCC3)cc1`, for which the EC50 was above 1000 nM.
As to `COc1ccc(-n2nc(C(=O)NCC(=O)Nc3nc4ccccc4s3)c3ccccc3c2=O)cc1`, the EC50 turned out to be 25000 nM.
`O=C(CNC(=O)c1nn(-c2ccccc2)c(=O)c2ccccc12)Nc1nc2ccc(C(F)(F)F)cc2s1` displayed an EC50 of 110 nM.
Still for that read-out and setting: then `O=C(CSc1nc2c(c(=O)n1-c1ccccc1)SCC2)Nc1ncc(-c2ccccc2)cn1`, with 15 nM.
For `COc1ccccc1-n1nc(C(=O)NCC(=O)Nc2nc3ccccc3s2)c2ccccc2c1=O`, the response was half-maximal at 10000 nM (EC50).
Turning to `COc1ccc(-n2nc(C(=O)NCC(=O)Nc3nc4ccc(OC)cc4s3)c3ccccc3c2=O)cc1`, the 50% effective concentration (EC50) turned out to be 60 nM.
In turn, `O=C(CSc1nc2c(c(=O)n1-c1ccccc1)SCC2)Nc1ccc(-c2cccnc2)cn1` came in with an EC50 of 1 nM. Compared with the last compound, the EC50 is about 60-fold lower.
With `O=C(CSc1nc2c(c(=O)n1-c1ccccc1)SCC2)Nc1ncc(-c2ccco2)cn1`, the 50% effective concentration (EC50) stood at 3.5 nM.
As to `COc1ccc2nc(NC(=O)CSc3nc4c(c(=O)n3-c3ccccc3OC)SCC4)sc2c1`, the concentration giving a half-maximal response (EC50) is 50 nM. Against the preceding compound, the EC50 is about 14-fold higher.
Regarding `O=C(CNC(=O)c1nn(-c2ccccc2)c(=O)c2ccccc12)Nc1nccs1`, the EC50 was above 25000 nM.
`COc1ccccc1-n1c(SCC(=O)Nc2nc3ccc(Cl)cc3s2)nc2c(c1=O)SCC2`: the midpoint of the response, the EC50, lay at 50 nM.
The same measure, in the same setting: then `O=C(CNC(=O)c1nn(-c2ccccc2)c(=O)c2ccccc12)Nc1nc2ccc(Cl)cc2s1`, with 30 nM; and `O=C(CSc1nc2c(c(=O)n1-c1ccc(F)cc1)SCC2)Nc1nc2ccc(C(F)(F)F)cc2s1`, with 100 nM; and `O=C(CSc1nc2c(c(=O)n1-c1ccccc1)SCC2)Nc1ccc(N2CCCCC2)cc1`, with 30 nM.
Turning to `O=C(CSc1nc2c(c(=O)n1-c1ccccc1)SCC2)Nc1nc2ccc(C(F)(F)F)cc2s1`, a half-maximal response (EC50) required 40 nM.
On the same count and under the same terms, the same measure for `Cc1ccc2nc(NC(=O)CSc3nc4c(c(=O)n3-c3ccccc3)SCC4)sc2c1`: 30 nM.
For `O=C(CSc1nc2c(c(=O)n1-c1ccccc1)SCC2)Nc1cccc(-c2ccccc2)c1`, the concentration for a half-maximal effect (EC50) is above 5000 nM.
Turning to `CN(C)c1ccc(NC(=O)CSc2nc3c(c(=O)n2-c2ccccc2)SCC3)cc1`, the EC50 was above 1000 nM.
`O=C(CSc1nc2c(c(=O)n1-c1ccccc1)SCC2)Nc1ncc(-c2ccccc2)s1` gave an EC50 of 55 nM.
In the case of `Cc1ccc2nc(NC(=O)CNC(=O)c3nn(-c4ccc(F)cc4)c(=O)c4ccccc34)sc2c1`, the EC50 came out at 100 nM.
`COc1ccccc1-n1c(SCC(=O)Nc2nc3ccc(C)cc3s2)nc2c(c1=O)SCC2` registered a concentration for a half-maximal effect (EC50) of 25 nM.
On to `O=C(CSc1nc2c(c(=O)n1-c1ccccc1)SCC2)Nc1ccc(-c2ccccc2)cc1`, for which the midpoint of the response, the EC50, lay at 0.75 nM. This EC50 is about 33-fold lower than that of the compound before.
Consider `CCOc1ccc(NC(=O)CSc2nc3c(c(=O)n2-c2ccccc2)SCC3)cc1`, for which the EC50 is 1000 nM.
`O=C(CSc1nc2c(c(=O)n1-c1ccccc1)SCC2)Nc1ncc(-c2ccoc2)cn1` came in with an EC50 of 1.5 nM.
In turn, `CCOC(=O)c1ccc(NC(=O)CSc2nc3c(c(=O)n2-c2ccccc2)SCC3)cc1` had an EC50 of 300 nM. This EC50 is about 200-fold higher than that of the compound before.
The same measure, in the same setting: then `COc1ccc2nc(NC(=O)CNC(=O)c3nn(-c4ccccc4)c(=O)c4ccccc34)sc2c1`, with 210 nM; and `CCn1c(SCC(=O)Nc2nc3ccccc3s2)nc2c(c1=O)SC(C)C2` (stereo not given), with 4000 nM; and `Cc1ccc2nc(NC(=O)CNC(=O)c3nn(-c4ccccc4)c(=O)c4ccccc34)sc2c1`, with 35 nM.
`COc1ccc2nc(NC(=O)CNC(=O)c3nn(-c4ccccc4OC)c(=O)c4ccccc34)sc2c1` showed a concentration giving a half-maximal response (EC50) of 90 nM.
Consider `COc1ccc(-n2c(SCC(=O)Nc3nc4ccc(C(F)(F)F)cc4s3)nc3c(c2=O)SCC3)cc1`, for which the half-maximal effective concentration (EC50) came out at 100 nM.
Consider `O=C(CSc1nc2c(c(=O)n1-c1ccccc1)SCC2)Nc1ccc(-c2cncnc2)cn1`, for which the EC50 was 5.5 nM.
With `COc1ccc2nc(NC(=O)CNC(=O)c3ccc(=O)n(-c4ccccc4)c3)sc2c1`, the concentration for a half-maximal effect (EC50) was above 25000 nM.
The compound `COc1ccc(-n2nc(C(=O)NCC(=O)Nc3nc4ccc(C)cc4s3)c3ccccc3c2=O)cc1` displayed an EC50 of 25 nM.
On the same count and under the same terms, then `O=C(CSc1nc2c(c(=O)n1-c1ccccc1)SCC2)Nc1ccc(-c2ccoc2)cn1`, with 1.5 nM; and `O=C(CSc1nc2c(c(=O)n1-c1ccccc1)SCC2)Nc1ccc(-c2cccnc2)cc1`, with 0.45 nM; and `COc1ccc2nc(NC(=O)CSc3nc4c(c(=O)n3-c3ccc(F)cc3)SCC4)sc2c1`, with 250 nM.
On the same count and under the same terms, the same measure for `Cc1ccc2nc(NC(=O)CSc3nc4c(c(=O)n3C)SC(C)C4)sc2c1` (stereo not given): 15 nM; for `O=C(CSc1nc2c(c(=O)n1-c1ccccc1)SCC2)Nc1ccc(-c2ccccn2)cc1`: 4 nM; for `O=C(CNC(=O)c1nn(-c2ccccc2)c(=O)c2ccccc12)Nc1nc2ccc([N+](=O)[O-])cc2s1`: 240 nM.
Compound `CCOC(=O)c1ccc2nc(NC(=O)CNC(=O)c3nn(-c4ccccc4)c(=O)c4ccccc34)sc2c1` showed an EC50 above 25000 nM.
The same measure, in the same setting: then `Cc1ccc2nc(NC(=O)CSc3nc4c(c(=O)n3-c3ccc(F)cc3)SCC4)sc2c1`, with 40 nM.
Compound `O=C(CNC(=O)c1nn(-c2ccccc2)c(=O)c2ccccc12)Nc1nc2ccccc2s1` came in with an EC50 of 2600 nM.
In the case of `COc1ccc(-n2c(SCC(=O)Nc3nc4ccc(Cl)cc4s3)nc3c(c2=O)SCC3)cc1`, it took 35 nM to reach a half-maximal effect (EC50). This EC50 lies about 74-fold lower than the previous one.
Turning to `O=C(CSc1nc2c(c(=O)n1-c1ccccc1)SCC2)Nc1ccc(-c2cccs2)cn1`, the 50% effective concentration (EC50) is 0.3 nM. Against the preceding compound, the EC50 is about 120-fold lower.
With `O=C(CSc1nc2c(c(=O)n1-c1ccccc1)SCC2)Nc1ccc(-c2ccccc2)nc1`, the concentration for a half-maximal effect (EC50) worked out at 0.3 nM.
The compound `COc1ccc2nc(NC(=O)CSc3nc4c(c(=O)n3-c3ccccc3)SCC4)ccc2c1` registered an EC50 of 580 nM.
The compound `O=C(CSc1nc2c(c(=O)n1-c1ccccc1)SCC2)Nc1ccccc1-c1ccccc1` had a concentration giving a half-maximal response (EC50) above 5000 nM.
For `O=C(CSc1nc2c(c(=O)n1-c1ccccc1)SCC2)Nc1ccc(-c2ccncc2)cc1`, the half-maximal effective concentration (EC50) was found to be 3 nM.
In turn, `O=C(CSc1nc2c(c(=O)n1-c1ccccc1)SCC2)Nc1ccc(-c2ccco2)cn1` returned a concentration giving a half-maximal response (EC50) of 3.5 nM.
In turn, `O=C(CNC(=O)c1nn(-c2ccc(F)cc2)c(=O)c2ccccc12)Nc1nc2ccc(Cl)cc2s1` came in with an EC50 of 25 nM. Compared with the last compound, the EC50 is about 7.1-fold higher.
For `COc1ccc2nc(NC(=O)CNC(=O)c3nn(-c4ccc(F)cc4)c(=O)c4ccccc34)sc2c1`, the EC50 is 90 nM.
Take `COc1ccc(-n2nc(C(=O)NCC(=O)Nc3nc4ccc(Cl)cc4s3)c3ccccc3c2=O)cc1`: the concentration giving a half-maximal response (EC50) was 15 nM.
As for `O=C(CSc1nc2c(c(=O)n1-c1ccccc1)SCC2)Nc1nc2ccc(Cl)cc2s1`, the EC50 was determined as 40 nM.
`O=C(CSc1nc2c(c(=O)n1-c1ccccc1)SCC2)Nc1nc(-c2ccccc2)cs1` showed an EC50 of 350 nM.
`O=C(CSc1nc2c(c(=O)n1-c1ccccc1)SCC2)Nc1ccc(-c2ccsc2)cn1` registered an EC50 of 2 nM.
The same measure, in the same setting: the same measure for `O=C(CNC(=O)c1nn(-c2ccc(F)cc2)c(=O)c2ccccc12)Nc1nc2ccccc2s1`: above 25000 nM.
For the compound `O=C(CSc1nc2c(c(=O)n1-c1ccc(F)cc1)SCC2)Nc1nc2ccc(Cl)cc2s1`, it took 175 nM to reach a half-maximal effect (EC50). In other words, the sub-micromolar range.
The same measure, in the same setting: the same measure for `COc1ccc2nc(NC(=O)CSc3nc4c(c(=O)n3-c3ccccc3)SCC4)sc2c1`: 40 nM; for `O=C(CNC(=O)c1nn(-c2ccc(F)cc2)c(=O)c2ccccc12)Nc1nc2ccc(C(F)(F)F)cc2s1`: 90 nM.
In turn, `COc1ccccc1-n1c(SCC(=O)Nc2nc3ccc(C(F)(F)F)cc3s2)nc2c(c1=O)SCC2` returned an EC50 of 30 nM.
`O=C(CNC(=O)c1nn(-c2ccccc2)c(=O)c2ccccc12)Nc1nc2ccc(F)cc2s1` came in with a concentration for a half-maximal effect (EC50) of 470 nM.
